According to ChEMBL document CHEMBL5712087, “Targeting bromodomain-containing protein 4 (BRD4) inhibits MYC expression in colorectal cancer cells” (Neoplasia, 2019):
Activity calls are given as the source filed them. No cut-off for these calls is given here.

Tests used:
Type in all cases: cell-based
[1] = molecular target: T1, von Hippel-Lindau disease tumor suppressor/Bromodomain-containing protein 4 (Homo sapiens) (UniProt O60885+P40337); assay: PROTAC activity at BRD4/VHL E3 ligase in human LS174T cells assessed as BRD4 protein degradation at 250 nM for 2 hrs and measured 22 hrs after washout by Western blot analysis
How it was run: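 LS174t cells were exposed to PROTAC for 2 h. For washout, the PROTAC was removed by changing the culture medium and cells were harvested 22 h later. BRD4 was assessed by western blot (15 µg lysate, 10% SDS-PAGE, chemiluminescence), normalised against GAPDH/β-actin.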

[2] = molecular target: T1, von Hippel-Lindau disease tumor suppressor/Bromodomain-containing protein 4 (Homo sapiens); assay: PROTAC activity at BRD4/VHL E3 ligase in human SW480 cells assessed as decrease in BRD4 protein degradation at 5 to 10 uM for 24 hrs by Western blot analysis; conditions: dose 5-10 µM
How it was run: (§1)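 Eight CRC lines, including LS174t (RPMI 1640) and SW480 (DMEM/HamsF12), all with 10% FCS, were treated with PROTAC at 5 and 10 µM. BRD4 and MYC proteins were detected by immunoblot (RIPA lysate, 15 µg, 10% gel, primary 1:1,000 overnight at 4 °C), with GAPDH/β-actin as loading control.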

[3] = molecular target: T1, von Hippel-Lindau disease tumor suppressor/Bromodomain-containing protein 4 (Homo sapiens); assay: PROTAC activity at BRD4/VHL E3 ligase in human LS174T dbet1 resistant cells assessed as MYC protein expression at 500 to 1000 nM for 24 hrs by Western blot analysis; conditions: dose 500-1000 nM
How it was run: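 Resistant LS174t cells were derived by four months' exposure to rising dBET1 concentrations, with outgrowing cells expanded. Resistant and parental cells were then treated and analysed for BRD4 and MYC protein by western blot (GAPDH/β-actin control) and for MYC mRNA by qPCR normalised to PPIA/ACTB (ΔΔCq).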

[4] = molecular target: T1, von Hippel-Lindau disease tumor suppressor/Bromodomain-containing protein 4 (Homo sapiens); assay: PROTAC activity at BRD4/VHL E3 ligase in human LS174T cells assessed as BRD4 protein degradation at 100 to 1000 nM for 24 hrs by Western blot analysis; conditions: dose 100-1000 nM
How it was run: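 LS174t cells (RPMI 1640, 10% FCS) were exposed to 1 nM–10 µM for 24 h. Lysates in RIPA with inhibitors and 2.5 mmol/l DTT; 15 µg protein was run on 10% SDS-PAGE and transferred to nitrocellulose. BRD4 or MYC primary antibodies were used at 1:1,000 overnight at 4 °C, HRP secondary 1:10,000, and GAPDH/β-actin as loading control. Detection was by chemiluminescence.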

[5] = molecular target: T1, von Hippel-Lindau disease tumor suppressor/Bromodomain-containing protein 4 (Homo sapiens); assay: PROTAC activity at BRD4/VHL E3 ligase in human SW480 cells assessed as decrease in MYC protein expression at 5 to 10 uM for 24 hrs by Western blot analysis; conditions: dose 5-10 µM; how it was run: as §1
[6] = molecular target: T2, Protein cereblon/Bromodomain-containing protein 4 (Homo sapiens) (UniProt O60885+Q96SW2); assay: PROTAC activity at BRD4/Cereblon in human HT-29 cells assessed as decrease in BRD4 protein degradation at 5 to 10 uM for 24 hrs by Western blot analysis; conditions: dose 5-10 µM
How it was run: (§2)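 Eight CRC lines exposed 24 h to PROTAC at 5 or 10 µM (stocks 2 mM in DMSO, diluted in PBS or medium). Lysis in RIPA with protease/phosphatase inhibitors and 2.5 mmol/l DTT; 15 µg protein on 10% SDS-PAGE, semi-dry transfer to nitrocellulose. Anti-BRD4 or anti-MYC at 1:1,000 overnight at 4 °C; GAPDH or β-actin loading control; chemiluminescence.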

[7] = molecular target: T2, Protein cereblon/Bromodomain-containing protein 4 (Homo sapiens); assay: PROTAC activity at BRD4/Cereblon in human LS174T cells assessed as BRD4 protein degradation at 100 to 500 nM pretreated with proteasome inhibitor MG132 for 4 hrs by Western blot analysis; conditions: dose 100-500 nM
How it was run: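 LS174t cells pre-incubated 4 h with proteasome inhibitor MG132 (10 mM DMSO stock) before PROTAC exposure. BRD4 read by immunoblot: 15 µg lysate, 10% SDS-PAGE, anti-BRD4 1:1,000 overnight at 4 °C, GAPDH/β-actin loading control.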

[8] = molecular target: T2, Protein cereblon/Bromodomain-containing protein 4 (Homo sapiens); assay: PROTAC activity at BRD4/Cereblon in human LS174T cells assessed as BRD4 protein degradation at 100 to 1000 nM for 24 hrs by Western blot analysis; conditions: dose 100-1000 nM
How it was run: (§3)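 Cells treated 24 h across 1 nM–10 µM range (fibroblasts at 500/1000 nM). Immunoblot: RIPA lysate with 2.5 mmol/l DTT, 15 µg per lane on 10% SDS-PAGE, nitrocellulose, 5% milk block 1 h. BRD4 or MYC primary 1:1,000 overnight at 4 °C, HRP secondary 1:10,000 for 60 min; GAPDH/β-actin loading control; ECL detection.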

[9] = molecular target: T2, Protein cereblon/Bromodomain-containing protein 4 (Homo sapiens); assay: PROTAC activity at BRD4/Cereblon in human LS174T cells assessed as BRD4 protein degradation at 500 nM for 2 hrs by Western blot analysis
How it was run: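 LS174t cells exposed 2 h to PROTAC; for washout, medium replaced and cells collected 22 h later. BRD4 by immunoblot (15 µg lysate, 10% SDS-PAGE, anti-BRD4 1:1,000 overnight at 4 °C, GAPDH/β-actin control).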

[10] = molecular target: T2, Protein cereblon/Bromodomain-containing protein 4 (Homo sapiens); assay: PROTAC activity at BRD4/Cereblon in human LS174T-dbet1 resistant cells assessed as BRD4 protein degradation at 500 to 1000 nM for 24 hrs by Western blot analysis; conditions: dose 500-1000 nM
[11] = molecular target: T2, Protein cereblon/Bromodomain-containing protein 4 (Homo sapiens); assay: PROTAC activity at BRD4/Cereblon in human fibroblast cells assessed as effect on MYC protein expression at 500 to 1000 nM for 24 hrs by Western blot analysis; conditions: dose 500-1000 nM; how it was run: as §3
[12] = molecular target: T2, Protein cereblon/Bromodomain-containing protein 4 (Homo sapiens); assay: PROTAC activity at BRD4/Cereblon in human HCT116 p53-/- cells assessed as decrease in MYC protein expression at 5 to 10 uM for 24 hrs by Western blot analysis; conditions: HCT-116, dose 5-10 µM; how it was run: as §2

T1 sequence (P40337 whole entry, looked up, other chains not shown): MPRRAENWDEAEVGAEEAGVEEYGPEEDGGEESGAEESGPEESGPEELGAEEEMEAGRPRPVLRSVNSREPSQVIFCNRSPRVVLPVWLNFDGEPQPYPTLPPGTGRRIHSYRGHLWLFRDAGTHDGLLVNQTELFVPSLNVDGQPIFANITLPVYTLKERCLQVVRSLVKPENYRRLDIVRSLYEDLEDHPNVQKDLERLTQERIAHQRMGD
T2 sequence (Q96SW2 whole entry, looked up, other chains not shown): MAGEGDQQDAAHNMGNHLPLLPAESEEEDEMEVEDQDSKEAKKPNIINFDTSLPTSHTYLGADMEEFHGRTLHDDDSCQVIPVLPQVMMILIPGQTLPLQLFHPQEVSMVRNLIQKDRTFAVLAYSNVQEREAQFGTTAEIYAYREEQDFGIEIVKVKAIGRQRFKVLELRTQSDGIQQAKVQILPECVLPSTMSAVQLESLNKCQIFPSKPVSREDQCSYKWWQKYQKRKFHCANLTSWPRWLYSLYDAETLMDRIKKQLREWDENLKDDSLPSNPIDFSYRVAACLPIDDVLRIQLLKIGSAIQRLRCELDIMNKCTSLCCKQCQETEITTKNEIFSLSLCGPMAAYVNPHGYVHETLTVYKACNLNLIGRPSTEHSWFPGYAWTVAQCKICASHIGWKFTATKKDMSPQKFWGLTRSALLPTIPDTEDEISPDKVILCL

Row | Compound | Activity [1] | Activity [2] | Activity [3] | Activity [4] | Activity [5] | Activity [6] | Activity [7] | Activity [8] | Activity [9] | Activity [10] | Activity [11] | Activity [12]
1 | Cc1ncsc1-c1ccc(CNC(=O)[C@@H]2C[C@@H](O)CN2C(=O)[C@@H](NC(=O)COCCOCCOCCNC(=O)C[C@@H]2N=C(c3ccc(Cl)cc3)c3c(sc(C)c3C)-n3c(C)nnc32)C(C)(C)C)cc1 | inactive | Active | Active | Dose-Dependent Effect | Active | – | – | – | – | – | – | –
2 | Cc1sc2c(c1C)C(c1ccc(Cl)cc1)=N[C@@H](CC(=O)NCCCCNC(=O)COc1cccc3c1C(=O)N(C1CCC(=O)NC1=O)C3=O)c1nnc(C)n1-2 (some centres not stated) | – | – | – | – | – | Active | inactive | Dose-Dependent Effect | Active | inactive | inactive | Active
